Data from ChEMBL document CHEMBL1781962, “Development of Fluorescent Ligands for the Human 5-HT1A Receptor” (ACS Med Chem Lett, 2010).
Activity calls are given as the source filed them. The rule behind the calls is not given here.

Columns and labels:
[1] = target: T1, 5-hydroxytryptamine receptor 1A (Homo sapiens, UniProt P08908); test: Displacement of [3H]8-OH-DPAT from human 5HT1A receptor expressed in EBNA gene-positive HEK293 cells after 120 mins; assay type: cell-based
T1 sequence (P08908 whole entry): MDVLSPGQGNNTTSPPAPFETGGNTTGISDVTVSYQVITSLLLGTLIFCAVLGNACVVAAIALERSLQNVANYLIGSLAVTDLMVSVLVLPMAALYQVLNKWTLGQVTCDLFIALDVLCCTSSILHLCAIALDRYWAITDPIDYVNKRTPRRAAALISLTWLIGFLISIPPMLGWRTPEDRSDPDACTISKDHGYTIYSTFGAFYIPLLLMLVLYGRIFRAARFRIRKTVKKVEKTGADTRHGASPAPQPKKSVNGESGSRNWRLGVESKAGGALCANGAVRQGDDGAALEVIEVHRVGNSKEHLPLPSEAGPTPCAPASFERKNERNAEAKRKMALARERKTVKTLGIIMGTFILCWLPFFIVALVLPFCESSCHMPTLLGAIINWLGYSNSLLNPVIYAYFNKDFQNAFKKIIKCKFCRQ
Summary of the method: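 Radioligand competition binding with [3H]-8-hydroxy-DPAT on membranes from transfected HEK-293 EBNA cells expressing h5-HT1AR. Buffer was 50 mM Tris-HCl, 0.5 mM MgSO4, pH 7.4. Ki was obtained from IC50 by the Cheng-Prusoff equation. Values are means ± SEM of 2–4 independent experiments, each run in triplicate.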

[2] = target: 5-hydroxytryptamine receptor 7 (Homo sapiens) (UniProt P34969); test: Displacement of [3H]LSD from human 5HT7 receptor expressed in HEK293 cells at 1 uM after 120 mins by scintillation counting; assay type: cell-based
5-hydroxytryptamine receptor 7 (Homo sapiens), sequence (P34969 whole entry): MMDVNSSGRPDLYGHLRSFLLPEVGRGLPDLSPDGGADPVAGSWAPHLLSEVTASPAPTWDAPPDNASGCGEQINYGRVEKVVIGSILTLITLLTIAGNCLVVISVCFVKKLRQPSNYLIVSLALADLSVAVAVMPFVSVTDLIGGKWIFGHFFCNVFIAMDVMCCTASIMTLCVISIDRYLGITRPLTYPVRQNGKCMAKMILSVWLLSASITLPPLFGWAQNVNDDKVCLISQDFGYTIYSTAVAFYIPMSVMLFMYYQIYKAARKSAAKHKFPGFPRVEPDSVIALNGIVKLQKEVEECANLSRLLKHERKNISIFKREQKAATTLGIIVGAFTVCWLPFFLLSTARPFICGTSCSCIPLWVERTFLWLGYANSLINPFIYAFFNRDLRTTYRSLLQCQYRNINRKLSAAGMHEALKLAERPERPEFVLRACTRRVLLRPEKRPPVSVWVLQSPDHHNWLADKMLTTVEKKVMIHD
Summary of the method: (§1)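 Selectivity screen by radioligand binding at the 5-HT2A, 5-HT4e, 5-HT5a, 5-HT6 and 5-HT7 receptors. Test compound was used at a single concentration of 1 μM. Read-out was percent displacement of the corresponding radioligand.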

[3] = target: 5-hydroxytryptamine receptor 2A (Homo sapiens) (UniProt P28223); test: Binding affinity to human 5HT2A receptor at 1 uM by radioligand displacement assay; summary of the method: as §1
5-hydroxytryptamine receptor 2A (Homo sapiens), sequence (P28223 whole entry): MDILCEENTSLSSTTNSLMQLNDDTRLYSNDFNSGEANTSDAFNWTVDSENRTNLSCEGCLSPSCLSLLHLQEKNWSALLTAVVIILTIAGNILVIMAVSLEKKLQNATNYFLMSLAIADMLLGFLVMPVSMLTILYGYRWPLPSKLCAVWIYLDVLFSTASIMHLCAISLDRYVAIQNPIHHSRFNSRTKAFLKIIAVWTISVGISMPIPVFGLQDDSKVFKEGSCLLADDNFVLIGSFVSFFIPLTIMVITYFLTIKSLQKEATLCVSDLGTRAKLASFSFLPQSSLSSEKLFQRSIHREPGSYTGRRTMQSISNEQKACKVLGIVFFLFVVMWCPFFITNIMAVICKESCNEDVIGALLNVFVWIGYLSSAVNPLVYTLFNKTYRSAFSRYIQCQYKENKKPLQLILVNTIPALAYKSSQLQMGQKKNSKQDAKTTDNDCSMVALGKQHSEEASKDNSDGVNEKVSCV

[4] = target: 5-hydroxytryptamine receptor 5A (Homo sapiens) (UniProt P47898); test: Binding affinity to human 5HT5A receptor at 1 uM by radioligand displacement assay; summary of the method: as §1
5-hydroxytryptamine receptor 5A (Homo sapiens), sequence (P47898 whole entry): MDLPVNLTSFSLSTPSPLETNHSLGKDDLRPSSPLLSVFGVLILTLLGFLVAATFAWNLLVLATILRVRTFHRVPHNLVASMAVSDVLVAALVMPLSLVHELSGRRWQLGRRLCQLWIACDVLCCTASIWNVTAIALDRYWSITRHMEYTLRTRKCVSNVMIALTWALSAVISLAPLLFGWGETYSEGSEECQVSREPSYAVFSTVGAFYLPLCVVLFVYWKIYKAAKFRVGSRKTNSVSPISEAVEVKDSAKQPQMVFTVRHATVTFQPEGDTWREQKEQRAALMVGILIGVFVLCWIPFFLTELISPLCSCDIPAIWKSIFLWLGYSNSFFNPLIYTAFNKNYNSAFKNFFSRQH

[5] = target: T1, 5-hydroxytryptamine receptor 1A; test: Binding affinity to human 5HT1A receptor expressed in HEK-293 EBNA cell membranes by [3H]-8-hydroxy-DPAT radioligand binding
[6] = target: 5-hydroxytryptamine receptor 6 (Homo sapiens) (UniProt P50406); test: Displacement of [3H]LSD from human 5HT6 receptor expressed in HEK293 cells after 120 mins by radioligand displacement assay; assay type: cell-based; summary of the method: as §1
5-hydroxytryptamine receptor 6 (Homo sapiens), sequence (P50406 whole entry): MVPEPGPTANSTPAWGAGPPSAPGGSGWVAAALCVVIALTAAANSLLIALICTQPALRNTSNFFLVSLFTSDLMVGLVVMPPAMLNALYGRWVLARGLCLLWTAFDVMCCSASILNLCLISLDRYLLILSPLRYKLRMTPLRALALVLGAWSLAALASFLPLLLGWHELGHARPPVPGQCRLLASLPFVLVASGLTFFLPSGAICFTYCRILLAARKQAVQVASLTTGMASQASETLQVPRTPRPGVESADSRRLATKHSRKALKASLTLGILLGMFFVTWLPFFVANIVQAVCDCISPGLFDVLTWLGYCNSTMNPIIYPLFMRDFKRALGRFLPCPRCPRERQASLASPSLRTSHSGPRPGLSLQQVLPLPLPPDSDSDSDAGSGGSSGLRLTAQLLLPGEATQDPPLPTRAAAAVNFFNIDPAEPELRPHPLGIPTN

[7] = target: 5-hydroxytryptamine receptor 4 (Homo sapiens) (UniProt Q13639); test: Binding affinity to human 5-HT4e receptor at 1 uM by radioligand displacement assay; summary of the method: as §1
5-hydroxytryptamine receptor 4 (Homo sapiens), sequence (Q13639 whole entry): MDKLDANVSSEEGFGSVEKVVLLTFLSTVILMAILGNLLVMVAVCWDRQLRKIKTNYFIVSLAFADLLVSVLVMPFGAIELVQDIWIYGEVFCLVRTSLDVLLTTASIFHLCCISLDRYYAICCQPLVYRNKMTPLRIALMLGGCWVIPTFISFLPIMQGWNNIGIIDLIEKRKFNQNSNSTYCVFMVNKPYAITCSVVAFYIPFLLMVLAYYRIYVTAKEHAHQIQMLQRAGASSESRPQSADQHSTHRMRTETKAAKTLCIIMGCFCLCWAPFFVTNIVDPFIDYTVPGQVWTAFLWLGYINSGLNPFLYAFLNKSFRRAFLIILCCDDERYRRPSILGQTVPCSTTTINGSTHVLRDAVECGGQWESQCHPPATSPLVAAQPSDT

Row | Compound | Ki [1] [nM] | also measured
1 | COc1ccccc1N1CCN(CCCCN2C(=O)N3CCCC3(CCNCCCCCNS(=O)(=O)c3cccc4c(N(C)C)cccc34)C2=O)CC1 (stereo not drawn) | 7 | 
2 | COc1ccccc1N1CCN(CCCCN2C(=O)N3CCCC3(CCCCNCCCCCNS(=O)(=O)c3cccc4c(N(C)C)cccc34)C2=O)CC1 (stereo not drawn) | 9 | 
3 | COc1ccccc1N1CCN(CCCCN2C(=O)N3CCCC3(CCCCNS(=O)(=O)c3cccc4c(N(C)C)cccc34)C2=O)CC1 (stereo not drawn) | 11 | 
4 | CN(C)c1cccc2c(S(=O)(=O)NCCCCC34CCCN3C(=O)N(CCCCN3CCN(c5cccc6ccccc56)CC3)C4=O)cccc12 (stereo not drawn) | 2 | Activity [2]: > 80%; Activity [3]: > 80%; Activity [4]: > 80%; Ki [5]: 38 nM; Activity [6]: inactive; Activity [7]: inactive
5 | O=C1C2CCCN2C(=O)N1CCCCN1CCN(c2cccc3ccccc23)CC1 (stereo not drawn) | 2.4 | 
6 | CN(C)c1cccc2c(S(=O)(=O)N3CCN(CCCCN4C(=O)C5CCCN5C4=O)CC3)cccc12 (stereo not drawn) | > 1000 | 
7 | COc1ccccc1N1CCN(CCCCN2C(=O)N3CCCC3(CCCCCCCNS(=O)(=O)c3cccc4c(N(C)C)cccc34)C2=O)CC1 (stereo not drawn) | 15 | 
8 | CN(C)S(=O)(=O)c1cccc2c(N3CCN(CCCCN4C(=O)C5CCCN5C4=O)CC3)cccc12 (stereo not drawn) | 350 | 
9 | CN(C)S(=O)(=O)c1ccc2cccc(N3CCN(CCCCN4C(=O)C5CCCN5C4=O)CC3)c2c1 (stereo not drawn) | 2.4 | 
10 | COc1ccccc1N1CCN(CCCCN2C(=O)C3CCCN3C2=O)CC1 (stereo not drawn) | 5.5 | 
11 | CN(C)c1cccc2c(S(=O)(=O)NCCCCCCCC34CCCN3C(=O)N(CCCCN3CCN(c5cccc6ccccc56)CC3)C4=O)cccc12 (stereo not drawn) | 5 | 
12 | CN(C)S(=O)(=O)c1ccc2c(N3CCN(CCCCN4C(=O)C5CCCN5C4=O)CC3)cccc2c1 (stereo not drawn) | 98 | 
